What follows are compounds tested on Rattus norvegicus (assay: Effective dose after subcutaneous administration to TPTX rats for 50% reduction of hypercalcemia). Conditions: sc.
Type: functional
Procedure, shortened: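 Young male rats (130-150 g) were thyroparathyroidectomized and allowed 4 days to recover, then fasting serum was sampled. Animals with serum Ca above 1.88 mM were discarded, and the rest were randomized into groups of 5. On days 5-8, 1,25(OH)2D3 (125 pmol/kg sc) was given with graded sc doses of bisphosphonate, and total serum calcium was measured. ED50 is the sc dose halving the hypercalcemia.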
For `CCCCCN(C)C(C)CC(O)(P(=O)(O)O)P(=O)(O)O` (stereo unspecified), the ED50 was 0.065 mg/kg. With `O=P(O)(O)C(O)(Cn1cccn1)P(=O)(O)O` the ED50 was over 0.3 mg/kg. `Cn1ccnc1CC(O)(P(=O)(O)O)P(=O)(O)O` showed an ED50 of 0.0006 mg/kg. `CN(CCCOc1ccc(Cl)cc1)CCC(O)(P(=O)(O)O)P(=O)(O)O` was tested, and the ED50 was 0.0013 mg/kg. In the case of `CCc1cnc(NC(P(=O)(O)O)P(=O)(O)O)s1`, the ED50 is reported as 0.0015 mg/kg. `O=P(O)(O)C(N1CCCCC1)P(=O)(O)O` showed an ED50 of 0.8 mg/kg. `CN(C)CCC(O)(P(=O)(O)O)P(=O)(O)O` [OLPADRONIC ACID] showed an ED50 of 0.012 mg/kg. `O=P(O)(O)C(O)(CCN1CCC(c2ccccc2)C1)P(=O)(O)O` (stereo unspecified) showed an ED50 of 0.07 mg/kg. For `CN(C)CCC(N)(P(=O)(O)O)P(=O)(O)O` [LIDADRONIC ACID], the ED50 was over 0.2 mg/kg. `O=P(O)(O)C(Nc1nccs1)P(=O)(O)O` was tested, and the ED50 was 0.005 mg/kg. In the case of `O=P(O)(O)C(O)(C1CCCNC1)P(=O)(O)O` (stereo unspecified), the ED50 is reported as 0.25 mg/kg. In the case of `CN(CCCOc1ccccc1)CCCC(O)(P(=O)(O)O)P(=O)(O)O`, the ED50 is reported as 0.1 mg/kg. `Cn1ccnc1NC(P(=O)(O)O)P(=O)(O)O` was tested, and the ED50 was 0.005 mg/kg. `O=P(O)(O)C(NC1CCCCCC1)P(=O)(O)O` [INCADRONIC ACID] was tested, and the ED50 was 0.007 mg/kg. `O=P(O)(O)C(O)(CCCCCN1CCC(c2ccccc2)CC1)P(=O)(O)O` was tested, and the ED50 was over 0.3 mg/kg. Work on `CN(CCCCCCOc1ccccc1)CCC(O)(P(=O)(O)O)P(=O)(O)O` yielded an ED50 of 7.5 mg/kg. `O=P(O)(O)C(O)(CCNCCSc1ccccc1)P(=O)(O)O` was tested, and the ED50 was over 0.2 mg/kg. Compound `O=P(O)(O)C(O)(Cn1cncn1)P(=O)(O)O` has an ED50 of 0.6 mg/kg. `O=P(O)(O)C(N1CCCC1)P(=O)(O)O` showed an ED50 of over 2 mg/kg. Work on `Cc1ncn(CC(O)(P(=O)(O)O)P(=O)(O)O)c1C` yielded an ED50 of 0.0015 mg/kg. For `O=P(O)(O)C(O)(CCN1CCC(c2ccccc2)CC1)P(=O)(O)O`, the ED50 was about 0.011 mg/kg. `O=P(O)(O)C(O)(C1CCNCC1)P(=O)(O)O` was tested, and the ED50 was about 2.5 mg/kg. In the case of `O=P(O)(O)C(O)(CCc1c[nH]cn1)P(=O)(O)O`, the ED50 is reported as 0.02 mg/kg. `CC(N)CC(O)(P(=O)(O)O)P(=O)(O)O` (stereo unspecified) gave an ED50 of 0.0034 mg/kg. `O=P(O)(O)C(O)(Cc1c[nH]c(-c2ccccc2)n1)P(=O)(O)O` was tested, and the ED50 was over 3 mg/kg. `CN(CCCOc1ccc(F)cc1)CCC(O)(P(=O)(O)O)P(=O)(O)O` gave an ED50 of 0.0006 mg/kg. Compound `O=P(O)(O)C(Nc1nc2ccccc2[nH]1)P(=O)(O)O` has an ED50 of over 10 mg/kg. `O=P(O)(O)C(Nc1nc2ccccc2s1)P(=O)(O)O` showed an ED50 of over 3 mg/kg. With `CC(=O)NCCC(O)(P(=O)(O)O)P(=O)(O)O` the ED50 was over 1 mg/kg. In the case of `CN(C)CCC(P(=O)(O)O)P(=O)(O)O`, the ED50 is reported as 0.1 mg/kg. With `Cc1[nH]cnc1CC(O)(P(=O)(O)O)P(=O)(O)O` the ED50 was 0.0015 mg/kg. Work on `CCCN(CCCOc1ccccc1)CCC(O)(P(=O)(O)O)P(=O)(O)O` yielded an ED50 of 0.01 mg/kg. `O=P(O)(O)C(Nc1ncc(-c2ccccc2)s1)P(=O)(O)O` was tested, and the ED50 was over 1 mg/kg. With `O=P(O)(O)C(O)(CCNCCCOc1ccccc1)P(=O)(O)O` the ED50 was 0.0012 mg/kg. With `NCCCCC(O)(P(=O)(O)O)P(=O)(O)O` the ED50 was 0.02 mg/kg. With `CC(CC(O)(P(=O)(O)O)P(=O)(O)O)N(C)C` (stereo unspecified) the ED50 was 0.018 mg/kg. `CP(=O)(O)C(Nc1nccs1)P(C)(=O)O` (stereo unspecified) gave an ED50 of over 10 mg/kg. `CN(CCCCc1ccccc1)CCC(O)(P(=O)(O)O)P(=O)(O)O` gave an ED50 of 0.0004 mg/kg. In the case of `O=P(O)(O)C(Nc1ncc[nH]1)P(=O)(O)O`, the ED50 is reported as about 0.5 mg/kg. `O=P(O)(O)C(O)(CCN1CCN(c2ccccc2)CC1)P(=O)(O)O` showed an ED50 of over 10 mg/kg. With `O=P(O)(O)C(O)(C1CCCCN1)P(=O)(O)O` (stereo unspecified) the ED50 was 0.05 mg/kg. For `O=P(O)(O)C(O)(CCN1CCCCC1)P(=O)(O)O`, the ED50 was 0.0056 mg/kg. For `CN(C)C(P(=O)(O)O)P(=O)(O)O`, the ED50 was over 3 mg/kg. For `O=P(O)(O)C(O)(CCN1CCC(c2cccc(F)c2)CC1)P(=O)(O)O`, the ED50 was 0.03 mg/kg. Work on `NCCCCCC(O)(P(=O)(O)O)P(=O)(O)O` [NERIDRONIC ACID] yielded an ED50 of 0.06 mg/kg. `O=P(O)(O)C(O)(CCCCCN1CCCC1)P(=O)(O)O` was tested, and the ED50 was 0.25 mg/kg. For `O=P(O)(O)C(O)(CCNCCCCc1ccccc1)P(=O)(O)O`, the ED50 was 0.001 mg/kg. Compound `CC(C)c1cnc(NC(P(=O)(O)O)P(=O)(O)O)s1` has an ED50 of 0.2 mg/kg. `CC(CCc1ccccc1)NCCC(O)(P(=O)(O)O)P(=O)(O)O` (stereo unspecified) was tested, and the ED50 was over 10 mg/kg. Compound `CCCCCN(C)CCC(O)(P(=O)(O)O)P(=O)(O)O` [IBANDRONIC ACID] has an ED50 of 0.0011 mg/kg. With `COc1ccc(OCCCN(C)CCC(O)(P(=O)(O)O)P(=O)(O)O)cc1` the ED50 was 0.0012 mg/kg. For `O=P(O)(O)C(Cc1nccs1)P(=O)(O)O`, the ED50 was 0.2 mg/kg. With `O=P(O)(O)C(O)(CCN1CCCCCCC1)P(=O)(O)O` the ED50 was over 0.3 mg/kg. `O=P(O)(O)C(O)(CCNCCCSc1ccccc1)P(=O)(O)O` showed an ED50 of 0.007 mg/kg. Work on `CN(CCCCOc1ccccc1)CCC(O)(P(=O)(O)O)P(=O)(O)O` yielded an ED50 of 0.004 mg/kg. `NCC(O)(P(=O)(O)O)P(=O)(O)O` gave an ED50 of 0.15 mg/kg. `O=P(O)(O)C(O)(CCCN1CCCC1)P(=O)(O)O` was tested, and the ED50 was 0.025 mg/kg. In the case of `O=P(O)(O)C(O)(Cc1nccn1Cc1ccccc1)P(=O)(O)O`, the ED50 is reported as 0.025 mg/kg. Work on `O=P(O)(O)C(O)(CCn1ccnc1)P(=O)(O)O` yielded an ED50 of 0.045 mg/kg. `O=P(O)(O)C(O)(CCCN1CCC(c2ccccc2)CC1)P(=O)(O)O` was tested, and the ED50 was 0.1 mg/kg. In the case of `Cc1cccc(OCCCN(C)CCC(O)(P(=O)(O)O)P(=O)(O)O)c1`, the ED50 is reported as 0.0017 mg/kg. Work on `Cc1csc(NC(P(=O)(O)O)P(=O)(O)O)n1` yielded an ED50 of 0.1 mg/kg. For `O=P(O)(O)C(Nc1ncc(CCc2ccccc2)s1)P(=O)(O)O`, the ED50 was 0.0027 mg/kg. For `O=P(O)(O)C(O)(CCN1CCCCCC1)P(=O)(O)O`, the ED50 was 0.025 mg/kg. For `O=P(O)(O)C(Nc1nccn1Cc1ccccc1)P(=O)(O)O`, the ED50 was 0.075 mg/kg. For `CN(CCOc1ccc(Cl)cc1)CCC(O)(P(=O)(O)O)P(=O)(O)O`, the ED50 was 0.0017 mg/kg. With `O=P(O)(O)C(O)(C1CNC1)P(=O)(O)O` the ED50 was over 3 mg/kg. `CN(CCCCCCc1ccccc1)CCC(O)(P(=O)(O)O)P(=O)(O)O` was tested, and the ED50 was 1.5 mg/kg. `O=P(O)(O)C(O)(Cc1ncc[nH]1)P(=O)(O)O` gave an ED50 of 0.005 mg/kg. Work on `CN(CCCc1ccc(Cl)cc1)CCC(O)(P(=O)(O)O)P(=O)(O)O` yielded an ED50 of 0.0007 mg/kg. `CN(CCCSc1ccc(Cl)cc1)CCC(O)(P(=O)(O)O)P(=O)(O)O` was tested, and the ED50 was 0.0078 mg/kg. With `O=P(O)(O)C(O)(CCNCCCc1ccccc1)P(=O)(O)O` the ED50 was 0.02 mg/kg. In the case of `O=P(O)(O)C(O)(CCN1CCCC1)P(=O)(O)O`, the ED50 is reported as 0.01 mg/kg. `CN1CCN(CCC(O)(P(=O)(O)O)P(=O)(O)O)CC1` was tested, and the ED50 was about 0.4 mg/kg. Work on `CCCCN(CCCOc1ccccc1)CCC(O)(P(=O)(O)O)P(=O)(O)O` yielded an ED50 of 0.5 mg/kg. In the case of `CCCCc1cnc(NC(P(=O)(O)O)P(=O)(O)O)s1`, the ED50 is reported as 0.0009 mg/kg. `O=P(O)(O)C(O)(CCNCCc1ccccc1)P(=O)(O)O` gave an ED50 of 0.3 mg/kg. Compound `CN(CCCSc1ccccc1)CCC(O)(P(=O)(O)O)P(=O)(O)O` has an ED50 of 0.00033 mg/kg. `CNCCC(O)(P(=O)(O)O)P(=O)(O)O` was tested, and the ED50 was about 0.015 mg/kg. In the case of `O=P(O)(O)C(O)(CCN1CCC(c2ccc(Cl)cc2)C1)P(=O)(O)O` (stereo unspecified), the ED50 is reported as 0.0035 mg/kg. `CCCc1cnc(NC(P(=O)(O)O)P(=O)(O)O)s1` showed an ED50 of 0.002 mg/kg. In the case of `CCN(CCCOc1ccccc1)CCC(O)(P(=O)(O)O)P(=O)(O)O`, the ED50 is reported as 0.02 mg/kg. `CCCN(C)CCC(O)(P(=O)(O)O)P(=O)(O)O` gave an ED50 of 0.003 mg/kg. Compound `CCN(CC)CCC(O)(P(=O)(O)O)P(=O)(O)O` has an ED50 of 0.003 mg/kg. Work on `O=P(O)(O)C(N1CCCCCC1)P(=O)(O)O` [N-(HEXAMETHYLENEIMINO)METHYLENEBISPHOSPHONIC ACID] yielded an ED50 of 0.04 mg/kg. In the case of `O=P(O)(O)C(O)(Cc1c[nH]cn1)P(=O)(O)O`, the ED50 is reported as 0.0003 mg/kg.
